We go through 20 molecules from ChEMBL document CHEMBL1139241, “Structure-activity relationship studies of a new series of imidazo[2,1-f]purinones as potent and selective A(3) adenosine receptor antagonists” (Bioorg Med Chem, 2008).

Bounds are passed on as bounds.

Chain of Adenosine receptor A2a (P29274 whole entry): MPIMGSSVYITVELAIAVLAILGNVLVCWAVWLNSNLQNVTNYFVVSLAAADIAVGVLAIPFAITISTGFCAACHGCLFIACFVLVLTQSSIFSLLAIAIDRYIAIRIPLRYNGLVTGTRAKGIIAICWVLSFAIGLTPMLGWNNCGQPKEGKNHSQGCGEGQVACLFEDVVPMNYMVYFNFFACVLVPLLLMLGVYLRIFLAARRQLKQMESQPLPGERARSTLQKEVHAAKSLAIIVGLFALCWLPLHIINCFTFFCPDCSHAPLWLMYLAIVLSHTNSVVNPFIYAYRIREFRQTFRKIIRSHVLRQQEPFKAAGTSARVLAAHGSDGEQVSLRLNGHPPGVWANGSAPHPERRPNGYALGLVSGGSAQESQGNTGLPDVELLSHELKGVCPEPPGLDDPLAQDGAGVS

The first assay deals with T1, Adenosine receptor A2b (Homo sapiens, UniProt P29275).
T1 sequence (P29275 whole entry): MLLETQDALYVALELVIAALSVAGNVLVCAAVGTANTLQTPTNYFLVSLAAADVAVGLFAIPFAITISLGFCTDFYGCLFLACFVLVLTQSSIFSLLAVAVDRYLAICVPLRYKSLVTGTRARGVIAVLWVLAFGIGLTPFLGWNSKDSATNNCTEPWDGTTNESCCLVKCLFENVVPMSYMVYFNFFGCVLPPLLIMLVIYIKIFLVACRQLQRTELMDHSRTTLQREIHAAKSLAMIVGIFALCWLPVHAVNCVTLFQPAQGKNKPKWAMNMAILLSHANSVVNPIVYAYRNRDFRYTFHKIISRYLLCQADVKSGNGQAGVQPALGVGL
Kind of assay: Antagonist activity at human cloned adenosine A2B cells expressed in CHO cells assessed as inhibition of NECA-stimulated cAMP production. Format: functional, cell-based. Summed up: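 CHO cells with human A2B receptor, trypsin-detached, 1×10^6 cells/assay, in buffered salt medium pH 7.4 with 2 IU/ml adenosine deaminase and Ro 20-1724, preincubated 10 min at 37 °C. Antagonism of 100 nM NECA-stimulated cAMP. Stopped with cold 6% TCA, ether-extracted, cAMP measured by [3H]cAMP competition protein binding. IC50 from sigmoid nonlinear regression, n = 4, mean ± SEM.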
Broadly, the IC50 is the midpoint of a concentration-inhibition curve. Take `CCCn1c(=O)c2c(nc3n(CC)c(C)cn23)n(Cc2ccccc2)c1=O`: the IC50 is above 1 µM.
The same measure, in the same setting: under `CCCn1c(=O)c2c(nc3[nH]c(-c4ccccc4)cn32)n(Cc2ccccc2)c1=O` stands above 1 µM; under `CCCn1c(=O)c2c(nc3[nH]c(-c4ccc(-c5ccccc5)cc4)cn32)n(Cc2ccccc2)c1=O`, above 1 µM.
Take `Cc1cn2c(nc3c2c(=O)n(CCO)c(=O)n3Cc2ccccc2)[nH]1`: the IC50 was above 1 µM.
On the same count and under the same terms, under `Cc1cn2c3c(=O)[nH]c(=O)n(Cc4ccccc4)c3nc2n1C(C)CO` (stereo not given) stands above 1 µM; under `CCOC(=O)Cn1c(=O)c2c(nc3[nH]c(C)cn32)n(Cc2ccccc2)c1=O`, above 1 µM; under `C=CCn1c(=O)c2c(nc3[nH]c(C)cn32)n(Cc2ccccc2)c1=O`, above 1 µM.
Still for that read-out and setting: under `CCCn1c(=O)c2c(nc3n2CC(c2ccccc2)=C3)n(Cc2ccccc2)c1=O` stands above 1 µM; under `CCCn1c(=O)c2c(nc3[nH]c(C)cn32)n(Cc2ccccn2)c1=O`, above 1 µM; under `Cc1cn2c(nc3c2c(=O)n(CCCO)c(=O)n3Cc2ccccc2)[nH]1`, above 1 µM.
On the same count and under the same terms, under `Cc1cn2c(nc3c2c(=O)n(CCN(C)C)c(=O)n3Cc2ccccc2)[nH]1` stands above 1 µM; under `C#CCn1c(=O)c2c(nc3[nH]c(C)cn32)n(Cc2ccccc2)c1=O`, above 1 µM.
As for `Cc1cn2c(nc3c2c(=O)[nH]c(=O)n3Cc2ccccc2)[nH]1`, the concentration for half-maximal inhibition (IC50) is above 1 µM.
Same read-out and setting: under `CC(=O)Cn1c(=O)c2c(nc3[nH]c(C)cn32)n(Cc2ccccc2)c1=O` stands above 1 µM.
Same read-out and setting: under `CCCn1c(=O)c2c(nc3[nH]c(C)cn32)n(Cc2ccncc2)c1=O` stands above 1 µM.
Same read-out and setting: under `CCCn1c(=O)c2c(nc3[nH]c(-c4ccc(OC)cc4)cn32)n(Cc2ccccc2)c1=O` stands above 1 µM; under `CCCn1c(=O)c2c(nc3[nH]c(C)cn32)n(Cc2cccnc2)c1=O`, above 1 µM.
For the molecule `CCCn1c(=O)c2c(nc3[nH]c(-c4ccc(F)cc4)cn32)n(Cc2ccccc2)c1=O`, the IC50 was above 1 µM.
Still for that read-out and setting: with `Cn1c(=O)c2c(nc3[nH]c(-c4ccccc4)cn32)n(C)c1=O` the figure was above 1 µM; with `CCn1c(C)cn2c3c(=O)[nH]c(=O)n(Cc4ccccc4)c3nc12`, above 1 µM.

The next assay addresses Adenosine receptor A2a (Homo sapiens, UniProt P29274). Description: Displacement of [3H]ZM241385 from human cloned adenosine A2A receptor expressed in CHO cells. Format: cell-based. Background: Loss of bound radioactivity is the signal in a displacement assay; it reports binding, not function.
One may read the Ki as the dissociation constant of the complex between target and ligand, obtained from inhibition or displacement. Read a low Ki as a stronger hold on the target. `CCCn1c(=O)c2c(nc3n(CC)c(C)cn23)n(Cc2ccccc2)c1=O`: the inhibition constant (Ki) was above 1 µM.
Same read-out and setting: with `Cc1cn2c(nc3c2c(=O)n(CCO)c(=O)n3Cc2ccccc2)[nH]1` the figure was above 1 µM; with `Cc1cn2c3c(=O)[nH]c(=O)n(Cc4ccccc4)c3nc2n1C(C)CO` (stereo not given), above 1 µM.
Same read-out and setting: with `CCOC(=O)Cn1c(=O)c2c(nc3[nH]c(C)cn32)n(Cc2ccccc2)c1=O` the figure was above 1 µM.
The molecule `C=CCn1c(=O)c2c(nc3[nH]c(C)cn32)n(Cc2ccccc2)c1=O` had an inhibitory constant (Ki) above 1 µM.
Same read-out and setting: with `CCCn1c(=O)c2c(nc3[nH]c(C)cn32)n(Cc2ccccn2)c1=O` the figure was above 1 µM; with `Cc1cn2c(nc3c2c(=O)n(CCCO)c(=O)n3Cc2ccccc2)[nH]1`, above 1 µM; with `Cc1cn2c(nc3c2c(=O)n(CCN(C)C)c(=O)n3Cc2ccccc2)[nH]1`, above 1 µM.
The same measure, in the same setting: under `C#CCn1c(=O)c2c(nc3[nH]c(C)cn32)n(Cc2ccccc2)c1=O` stands above 1 µM; under `Cc1cn2c(nc3c2c(=O)[nH]c(=O)n3Cc2ccccc2)[nH]1`, above 1 µM; under `CC(=O)Cn1c(=O)c2c(nc3[nH]c(C)cn32)n(Cc2ccccc2)c1=O`, above 1 µM.
Same read-out and setting: with `CCCn1c(=O)c2c(nc3[nH]c(C)cn32)n(Cc2ccncc2)c1=O` the figure was above 1 µM; with `CCCn1c(=O)c2c(nc3[nH]c(C)cn32)n(Cc2cccnc2)c1=O`, above 1 µM.
The molecule `Cn1c(=O)c2c(nc3[nH]c(-c4ccccc4)cn32)n(C)c1=O` returned a Ki above 1 µM.
Still for that read-out and setting: with `CCn1c(C)cn2c3c(=O)[nH]c(=O)n(Cc4ccccc4)c3nc12` the figure was above 1 µM.

The target in a further assay is T2, Adenosine receptor A3 (Homo sapiens, UniProt P0DMS8).
T2 sequence (P0DMS8 whole entry): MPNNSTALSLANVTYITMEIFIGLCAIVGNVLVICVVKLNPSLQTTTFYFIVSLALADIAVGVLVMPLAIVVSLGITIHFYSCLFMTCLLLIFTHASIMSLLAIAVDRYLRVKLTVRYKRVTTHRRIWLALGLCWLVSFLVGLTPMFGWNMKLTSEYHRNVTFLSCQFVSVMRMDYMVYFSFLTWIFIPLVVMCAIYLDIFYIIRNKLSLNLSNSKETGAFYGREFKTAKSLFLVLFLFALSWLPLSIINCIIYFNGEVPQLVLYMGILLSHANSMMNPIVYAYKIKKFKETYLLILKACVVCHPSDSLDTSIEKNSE
Description: Displacement of [3H]MRE3008F20 from human cloned adenosine A3 receptor expressed in CHO cells. In kind it is cell-based.
With `CCCn1c(=O)c2c(nc3n(CC)c(C)cn23)n(Cc2ccccc2)c1=O`, the Ki turned out to be 0.2 µM.
Still for that read-out and setting: under `Cc1cn2c(nc3c2c(=O)n(CCO)c(=O)n3Cc2ccccc2)[nH]1` stands 0.038 µM; under `Cc1cn2c3c(=O)[nH]c(=O)n(Cc4ccccc4)c3nc2n1C(C)CO` (stereo not given), above 1 µM; under `CCOC(=O)Cn1c(=O)c2c(nc3[nH]c(C)cn32)n(Cc2ccccc2)c1=O`, 0.02 µM.
The same measure, in the same setting: with `C=CCn1c(=O)c2c(nc3[nH]c(C)cn32)n(Cc2ccccc2)c1=O` the figure was 0.00513 µM.
Still for that read-out and setting: with `CCCn1c(=O)c2c(nc3[nH]c(C)cn32)n(Cc2ccccn2)c1=O` the figure was 0.034 µM; with `Cc1cn2c(nc3c2c(=O)n(CCCO)c(=O)n3Cc2ccccc2)[nH]1`, 0.11 µM; with `Cc1cn2c(nc3c2c(=O)n(CCN(C)C)c(=O)n3Cc2ccccc2)[nH]1`, 0.098 µM.
The molecule `C#CCn1c(=O)c2c(nc3[nH]c(C)cn32)n(Cc2ccccc2)c1=O` showed a Ki of 0.015 µM.
Regarding `Cc1cn2c(nc3c2c(=O)[nH]c(=O)n3Cc2ccccc2)[nH]1`, the Ki turned out to be 0.148 µM.
On the same count and under the same terms, under `CC(=O)Cn1c(=O)c2c(nc3[nH]c(C)cn32)n(Cc2ccccc2)c1=O` stands 0.182 µM.
Molecule `CCCn1c(=O)c2c(nc3[nH]c(C)cn32)n(Cc2ccncc2)c1=O` displayed a Ki of 0.141 µM.
Same read-out and setting: with `CCCn1c(=O)c2c(nc3[nH]c(C)cn32)n(Cc2cccnc2)c1=O` the figure was 0.057 µM.
On the same count and under the same terms, with `Cn1c(=O)c2c(nc3[nH]c(-c4ccccc4)cn32)n(C)c1=O` the figure was above 1 µM; with `CCn1c(C)cn2c3c(=O)[nH]c(=O)n(Cc4ccccc4)c3nc12`, above 1 µM.

The target in a further assay is T3, Adenosine receptor A1 (Homo sapiens, UniProt P30542).
T3 sequence (P30542 whole entry): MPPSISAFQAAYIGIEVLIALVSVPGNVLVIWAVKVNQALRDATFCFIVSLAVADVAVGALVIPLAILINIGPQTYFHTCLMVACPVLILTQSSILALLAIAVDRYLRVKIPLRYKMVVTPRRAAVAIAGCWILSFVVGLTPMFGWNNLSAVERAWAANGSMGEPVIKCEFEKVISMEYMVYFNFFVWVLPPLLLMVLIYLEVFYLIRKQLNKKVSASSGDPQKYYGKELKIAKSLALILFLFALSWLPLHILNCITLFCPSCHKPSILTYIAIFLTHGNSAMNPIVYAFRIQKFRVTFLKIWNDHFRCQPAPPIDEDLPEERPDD
Description: Displacement of [3H]DPCPX from human cloned adenosine A1 receptor expressed in CHO cells. In kind it is cell-based.
`CCCn1c(=O)c2c(nc3n(CC)c(C)cn23)n(Cc2ccccc2)c1=O` showed a Ki above 1 µM.
On the same count and under the same terms, with `Cc1cn2c(nc3c2c(=O)n(CCO)c(=O)n3Cc2ccccc2)[nH]1` the figure was above 1 µM.
Regarding `Cc1cn2c3c(=O)[nH]c(=O)n(Cc4ccccc4)c3nc2n1C(C)CO` (stereo not given), the Ki was above 1 µM.
As to `CCOC(=O)Cn1c(=O)c2c(nc3[nH]c(C)cn32)n(Cc2ccccc2)c1=O`, the Ki is above 1 µM.
Still for that read-out and setting: under `C=CCn1c(=O)c2c(nc3[nH]c(C)cn32)n(Cc2ccccc2)c1=O` stands above 1 µM; under `CCCn1c(=O)c2c(nc3[nH]c(C)cn32)n(Cc2ccccn2)c1=O`, above 1 µM; under `Cc1cn2c(nc3c2c(=O)n(CCCO)c(=O)n3Cc2ccccc2)[nH]1`, above 1 µM.
The same measure, in the same setting: with `Cc1cn2c(nc3c2c(=O)n(CCN(C)C)c(=O)n3Cc2ccccc2)[nH]1` the figure was above 1 µM.
In turn, `C#CCn1c(=O)c2c(nc3[nH]c(C)cn32)n(Cc2ccccc2)c1=O` returned a Ki above 1 µM.
Regarding `Cc1cn2c(nc3c2c(=O)[nH]c(=O)n3Cc2ccccc2)[nH]1`, the Ki was above 1 µM.
Consider `CC(=O)Cn1c(=O)c2c(nc3[nH]c(C)cn32)n(Cc2ccccc2)c1=O`, for which the Ki was above 1 µM.
`CCCn1c(=O)c2c(nc3[nH]c(C)cn32)n(Cc2ccncc2)c1=O` had an inhibition constant Ki above 1 µM.
Same read-out and setting: under `CCCn1c(=O)c2c(nc3[nH]c(C)cn32)n(Cc2cccnc2)c1=O` stands above 1 µM; under `Cn1c(=O)c2c(nc3[nH]c(-c4ccccc4)cn32)n(C)c1=O`, above 1 µM; under `CCn1c(C)cn2c3c(=O)[nH]c(=O)n(Cc4ccccc4)c3nc12`, above 1 µM.
